Among all 97,000 compounds or so, about 770 (0.79%) were called active.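 The calls were made as follows: active = inhibition above the screen-wide mean plus 3 SD (cut at about 35% in these data); inactive = the rest.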 Only a selection was taken, and actives are over-represented in it overall.
Each molecule was assayed against Protein Rev (Human immunodeficiency virus type 1 group M subtype B (isolate WMJ22)) (UniProt P05866) (assay: disruptors of Rev peptide-RRE RNA complex – biochemical, FRET, protein-RNA interaction, primary screen (AID 704;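 also: 0% = median DMSO wells and 100% = median Neomycin B control wells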)). Settings: Rev peptide-RRE RNA binding, at 8 µM, hits give high values.
Chain of Protein Rev (Human immunodeficiency virus type 1 group M subtype B (isolate WMJ22)) (P05866 whole entry, looked up): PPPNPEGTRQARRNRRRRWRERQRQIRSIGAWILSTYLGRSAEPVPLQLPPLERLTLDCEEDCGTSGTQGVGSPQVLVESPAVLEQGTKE
How it was run: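 Assay system: Rev peptide and RRE RNA, both fluorescently labelled; times: 5 min preincubation and 15 min binding, 25 °C; detection: FRET, ex 480 nm, em 540 and 671 nm; read-out basis: % inhibition from 671/540 nm acceptor-to-donor ratio, scaled between controls; benchmarks: DMSO low control, neomycin B high control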

SMILES | inhibition
CC(=O)Nc1cccc(Oc2cc(C#N)c(C#N)cc2N2CCOCC2)c1 | 5.35% (inactive)
CCN(CC)c1ccc2cc(C(=O)O)c(=O)oc2c1 | 11% (inactive)
CC(C)OC(=O)CN1C(=O)C(=O)c2ccccc21 | 9.74% (inactive)
Cc1ccc(S(=O)(=O)/N=C(/Nc2ccccn2)c2ccc(Cl)cc2)cc1 | 3.03% (inactive)
Cc1ccc(-n2nc3cc(C)c(NC(=O)c4cccnc4)cc3n2)cc1 | 6.32% (inactive)
CCNCCC(=O)N1c2ccccc2Sc2ccc(NC(=O)OCC)cc21 | -4.36% (inactive)
CC(C)C[C@@H](N)c1nnc(SCC(=O)c2ccc(Cl)cc2)o1 | 6.78% (inactive)
O=C(CN1C(=O)NC2(CCCC2)C1=O)Nc1ccc(F)c(F)c1F | 6.86% (inactive)
O=c1oc2cc(O)ccc2cc1-c1ccc(F)cc1 | 10.2% (inactive)
COc1cnc(SCc2ccc(Cl)c(Cl)c2)nc1Cl | 10% (inactive)
CCCN1CC=C2C(C#N)=C(N)C(C#N)(C#N)C(c3cc(OC)ccc3OC)C2C1 (stereo not given) | 71.8% (active)
CN(C)c1ccc(/C=C2\NC(=S)N(Cc3ccccc3)C2=O)cc1 | 136% [fluorescence artefact?] (active)
Cc1nn(CCOc2ccccc2)c(=O)n1-c1ccccc1F | 5.48% (inactive)
CCCn1c(O)c(CN2CCCC(C)C2)c(C)c(C#N)c1=O (stereo not given) | 42.6% (active)
CCOC(=O)c1sc(NC(=O)c2ccncc2)nc1C | 4.33% (inactive)
CC1CCc2c(c3ccccc3[nH]c2=O)O1 (stereo not given) | 4.83% (inactive)
COC(=O)C1=C(C)NC(=O)NC1/C=C/c1ccccc1 (stereo not given) | 7.27% (inactive)
O=C(C1=C(O)C(=O)N(c2ncccn2)C1c1cccs1)c1ccco1 (stereo not given) | 46.5% (active)
CCOC(=O)C1=C(C)NC2=C(C(=O)CC(C)(C)C2)C1c1ccsc1 (stereo not given) | 0.96% (inactive)
Cc1ccc(S(=O)(=O)C(C#N)c2nc3ccccc3nc2N2CCCC2)cc1C (stereo not given) | 80% [fluorescence artefact?] (active)
COc1cccc(C(=O)Nc2ccc(N3CCCC3)cc2)c1 | 9.26% (inactive)
CC(C)c1ccc(C(=O)NCCCc2ccccc2)cc1 | 16.8% (inactive)
COc1ccc(C2C=C(c3ccc(Br)cc3)Nc3nc(NS(C)(=O)=O)nn32)cc1 (stereo not given) | 83.2% [fluorescence artefact?] (active)

SMILES | inhibition
CCOC(=O)c1sc(C)c2c1NC(C)(c1cccc3ccccc13)NC2=O (stereo not given) | 18.2% (inactive)
CS(=O)(=O)N1CCN(c2cccc(Cl)n2)CC1 | 3.87% (inactive)
COc1cccc(C(=O)c2cc3ccc(O)cc3oc2=O)c1 | 2.17% (inactive)
Cc1ccc(-c2nnc(-n3nnc4ccccc43)c3ccccc23)cc1 | -4.36% (inactive)
Cc1ccc(-n2c(C)cc(/C=N/Nc3ccc([N+](=O)[O-])cn3)c2C)c(C)c1 | 31.5% (inactive)
CC1=CC(C)(C)Nc2ccc(OC(=O)C(Cc3ccccc3)N3C(=O)C4CCCCC4C3=O)cc21 (stereo not given) | -0.51% (inactive)
CCN1CC=C2C(C#N)=C(N)C(C#N)(C#N)[C@H](c3ccoc3)[C@H]2C1 | 61.7% (active)
COC(=O)C(C)n1cnc2c(nnn2-c2cccc(Cl)c2)c1=O (stereo not given) | 3.58% (inactive)
COC(=O)C1=C(C)NC2=C(C(=O)c3ccccc32)C1c1ccc(-c2ccc(C(=O)O)cc2)o1 (stereo not given) | 41.7% (active)
CC1CN(c2nc(-c3ccccc3)nnc2-c2ccccc2)CC(C)O1 (stereo not given) | 8.23% (inactive)
Cc1nn(C)c(Oc2ccccc2)c1[N+](=O)[O-] | 4.97% (inactive)
CS(=O)(=O)n1nc(-c2ccccc2)nc1NCc1ccco1 | 7.66% (inactive)
Fc1ccccc1/C=C1\CCCC2=C1Nc1ncnn1C2c1ccccc1F (stereo not given) | 9.16% (inactive)
Cn1c(SCC(=O)N2CCCc3ccccc32)nc2ccccc2c1=O | 3.69% (inactive)
CCOC(=O)c1cc(NC(=O)c2ccc(Cl)cc2)c(=O)oc1-c1ccccc1 | 10.3% (inactive)
Cc1ccccc1NC(=O)c1ccccc1 | 3.87% (inactive)
COC(=O)C1=C(C)OC(N)=C(C#N)C1c1cc(OC)ccc1OC (stereo not given) | 9.18% (inactive)
Cc1cc2c(c(=O)n1Cc1ccco1)C(c1ccccc1)C(C#N)=C(N)O2 (stereo not given) | 7.8% (inactive)
Cc1noc(C)c1C(=O)OCC(=O)/C=C1\N(C)c2ccccc2C1(C)C | 2.24% (inactive)
COc1ccc([N+](=O)[O-])cc1NC(=O)CCc1ccccc1 | 1.01% (inactive)
CCOC(=O)c1[nH]c2ccc(C)cc2c1N=C(C)N(C)C | 7.68% (inactive)
Cc1cccc(NC(=O)CSc2nc3c(c(=O)[nH]2)CCCC3)c1C | 5.45% (inactive)
